From publication PMC4245164 (ACS Chemical Biology, 2014)

Assays:
Pmp22 [1] = experiment: S16 GLuc and secNLuc Pmp22 reporter qHTS follow-up assays; format: cell-based, rat; settings: for effect on reporter activity: GLuc and secNLuc reporters; for potency on Pmp22 expression: data not shown
Pmp22 [2] = experiment: Quantitative RT-PCR of endogenous Pmp22 in S16 cells; format: cell-based, rat; settings: qRT-PCR, 1 or 10 nM, 24 h
In short: (§1)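 S16 rat Schwann cells were plated at 2×10^5 cells/well in 6-well plates. They were treated for 24 h with test compound at 1 nM or 10 nM, or with DMSO (0.6%) only. RNA was purified and reverse-transcribed to cDNA. qPCR used SYBR green reactions or Taqman-based custom microfluidic arrays. Data were normalized to ActB and expressed relative to the untreated sample, set to 1 for each gene.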

Pmp22 [3] = experiment: S16 secNLuc reporter cell assay; format: cell-based, rat
PMP22 regulatory element = experiment: S16 intronic enhancer FLuc reporter assay; format: cell-based, rat; settings: retest after completion of the study
In short: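 S16 cells carrying a randomly integrated firefly luciferase reporter driven by the Pmp22 intronic enhancer were retested with test compound after the main study. Data are shown with standard deviation of two replicates.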

[4] = system: major myelin genes and their regulators; experiment: Quantitative RT-PCR of co-regulated myelin genes and regulators in S16 cells; format: cell-based, rat; settings: qRT-PCR, 1 or 10 nM, 24 h
In short: as §1

CMT1A patients = settings: human clinical trials; cited from earlier work

In the case of `CC(=O)[C@@]1(O)CC[C@H]2[C@@H]3CCC4=CC(=O)CC[C@]4(C)C3(F)[C@@H](O)C[C@@]21C` (stereo partly drawn) [flugestone], the “effect on reporter activity” value (Pmp22 [1]) is reported as “increasing reporter activity”.
In the case of `Cn1cc(C2=C(c3cn(C4CCN(Cc5ccccn5)CC4)c4ccccc34)C(=O)NC2=O)c2ccccc21` [enzastaurin], the “potency on Pmp22 expression” value (Pmp22 [1]) is reported as “lack of potency”.
With `COc1ccc2c(c1)c(C1=C(c3c[nH]c4ccccc34)C(=O)NC1=O)cn2CCCN(C)C` [Go 6983] the “potency on Pmp22 expression” value (Pmp22 [1]) was “lack of potency”.
In the case of `CCC/C=C/C=C/C(=O)O[C@H]1/C(=C/C(=O)OC)C[C@H]2C[C@H]([C@@H](C)O)OC(=O)C[C@H](O)C[C@@H]3C[C@H](OC(C)=O)C(C)(C)[C@](O)(C[C@@H]4C/C(=C/C(=O)OC)C[C@H](/C=C/C(C)(C)[C@]1(O)O2)O4)O3` [bryostatin, Bryostatin 1], the “Pmp22 expression relative to untreated S16 cells” value (Pmp22 [2]) is reported as no more than 50%, the “efficacy relative to the control, bortezomib” value (Pmp22 [3]; S16 NLuc assay, full titration response profile) is reported as “partial efficacy” and the “effect in the intronic FLuc assay” value (PMP22 regulatory element) is reported as “no inhibitory effect”. For the same compound, the Myelin-associated glycoprotein expression [4] was “decline to a greater degree than Pmp22”, the Periaxin expression [4] was “decline to a greater degree than Pmp22” and the “expression of most of the other tested genes” value [4] was “not affected”.
In the case of `CCCCCCCCCCCCCC(=O)O[C@@H]1[C@@H](C)[C@@]2(O)[C@@H](C=C(CO)C[C@]3(O)C(=O)C(C)=C[C@@H]23)[C@@H]2C(C)(C)[C@]12OC(C)=O` [PMA, Phorbol 12-myristate 13-acetate], the “effect on Pmp22 reporter expression” value (Pmp22 [3]; nanomolar levels, 24 h, secNLuc S16 cell line) is reported as “repression”.
In the case of `O=C1O[C@H]([C@@H](O)CO)C(O)=C1O` [ascorbic acid], the “effect in CMT1A patients” value (CMT1A patients) is given as “have not shown a significant effect”.
For `CC#C[C@]1(O)CC[C@H]2[C@@H]3CCC4=CC(=O)CCC4=C3[C@@H](c3ccc(N(C)C)cc3)C[C@@]21C` [mifepristone], the “effect on reporter activity” value (Pmp22 [1]) was “marginal effect”.
